# STEP block: STEP (human) phosphatase inhibition | P54829 | recombinant STEP, OMFP fluorogenic substrate, fluorescence | inhibition, % at 20 µM | 360,000 compounds, 0.25% hits | AID 588621;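 active = inhibition at 20 µM, scaled per plate between control wells, above about 37%, limit read from the data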
#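 Material: STEP (striatal-enriched tyrosine phosphatase) enzyme, cell-free; Compound dosing: 20 µM single dose in 1% DMSO; Technique: fluorescence read at 480 nm ex / 540 nm em; Times: reaction 20 min, ambient temperature; Medium: 50 mM Bis-Tris pH 6.0 with 2.5 mM DTT and 0.005% Tween 20; Also added: OMFP at 25 µM.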
# SUMO1-SIM PPI: alters human SUMO1 binding to SIM partners; 360,000 compounds, 0.33% hits; AID 602429; P63165; SUMO1 binding to a labelled peptide, TR-FRET, 1 h; inhibition, % at 20 µM; in the data active = inhibition above about 37%
# Target sequence (P63165 whole entry, looked up): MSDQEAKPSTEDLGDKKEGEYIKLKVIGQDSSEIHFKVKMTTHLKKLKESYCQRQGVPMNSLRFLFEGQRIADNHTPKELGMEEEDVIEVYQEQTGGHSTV
# Scp1 inh: inhibitors of human Scp-1 phosphatase; inhibition, % at 20 µM; 340,000 compounds, 0.88% hits; Recombinant Scp1, phosphopeptide, malachite green phosphate absorbance; Q9GZU7;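 active = inhibition above about 50% at 20 µM, limit read from the data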
# Target sequence (Q9GZU7 76-261 limits assumed): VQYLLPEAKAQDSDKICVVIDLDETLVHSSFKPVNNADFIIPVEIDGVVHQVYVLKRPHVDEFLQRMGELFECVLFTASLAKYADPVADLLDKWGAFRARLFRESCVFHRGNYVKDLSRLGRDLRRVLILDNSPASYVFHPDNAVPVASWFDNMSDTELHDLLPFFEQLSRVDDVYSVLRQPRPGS
#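 Material – SCP-1 phosphatase catalytic domain, residues 76-261 · Buffer or medium – Acidic Tris acetate buffer with magnesium and detergent · Also added – Phospho 17-mer peptide substrate · Compound – single 20 µM dose, 1% DMSO · Times – 45 min room-temperature reaction, 5 min colour, 30 min stabiliser · Technique – Phosphate-binding colour reagent, absorbance read at 630 nm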
# NadD block: blocks S. aureus nicotinate mononucleotide adenylyltransferase | inhibition, % at 20 µM | 360,000 compounds, 0.78% hits | purified NadD enzyme, colorimetric absorbance read-out; in the data active = inhibition above about 26%
# LMPTP inh: blocks human LMPTP phosphatase; 360,000 compounds, 0.22% hits; inhibition, % at 20 µM; AID 651560; recombinant LMPTP-A, OMFP fluorogenic substrate, fluorescence intensity; P24666;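 active = compounds that cut the enzyme signal by at least half of the control window in the single-dose screen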
# Target sequence (P24666 whole entry, looked up): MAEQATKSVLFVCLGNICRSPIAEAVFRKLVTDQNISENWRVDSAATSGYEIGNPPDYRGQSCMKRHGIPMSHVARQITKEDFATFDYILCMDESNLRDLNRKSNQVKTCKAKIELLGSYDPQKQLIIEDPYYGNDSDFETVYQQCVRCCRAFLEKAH
#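 Test system – LMPTP-A phosphatase enzyme · Quantity – 0.625 nM LMPTP-A final · Reagent – OMFP substrate, 400 µM final · Dosing – one test concentration per compound, 20 µM, with 3% DMSO overall · Timing – 50 min enzyme reaction at room temperature, protected from light · Detection – fluorescence intensity · Controls – substrate-only low control, DMSO enzyme-plus-substrate high control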
# DNMT1 block: DNMT1 (human) enzyme inhibition | P26358 | DNMT1 molecular beacon, Hinp1I cleavage, fluorescence | inhibition (reported as % activation of signal), % at 10 µM | 360,000 compounds, 0.83% hits; in the data active = inhibition above about 50%
# Scp-1 conf: Scp-1 (human) inhibition, single-dose confirmed. shares compounds with Scp1 inh. recombinant SCP-1 catalytic domain, phosphate release, malachite green absorbance. inhibition, % at 20 µM. 2,500 compounds, 61% hits
# MG interference: counter-screen for Scp-1 inhibitors: colorimetric interference; 2,500 tested, under 10 active; Colorimetric interference counterscreen, malachite green absorbance 630 nm; apparent inhibition (interference), % at 20 µM; shares compounds with Scp1 inh;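 also: compounds added after enzyme reaction finished so only phosphate colour detection is probed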
# Scp-1 Tm shift: validation of human Scp-1 inhibitors by thermal shift binding; shares compounds with Scp1 inh; Recombinant SCP1, Sypro Orange thermal shift Tm; thermal shift relative to vanadate control, % at 40 µM; 1,500 compounds, 25% hits; AID 540329;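 active = substances whose mean melting-temperature shift, as a percentage of the reference inhibitor's shift, reaches about 5.3%, limit read from the data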
# Beacon interf DR: shows spectral interference in the DNMT1 beacon assay; shares compounds with DNMT1 block; molecular beacon fluorescence, spectral interference counter-screen; IC50, µM; 200 tested, under 10 active; AID 602382; call rule not given here
# DNMT1 confirm: DNMT1 inhibition confirmation, single concentration; shares compounds with DNMT1 block; DNMT1 molecular beacon HinP1I cleavage, fluorescence; inhibition, % at 10 µM; 2,300 compounds, 8% hits;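 active = average inhibition of at least 30% in the single-concentration confirmation test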
# Beacon interf: counter-screen for DNMT1 inhibitors: spectral interference; shares compounds with DNMT1 block; DNMT1 molecular beacon spectral interference counterscreen, fluorescence 485/520; activation (fluorescence interference), % at 10 µM; 2,300 compounds, 1% hits; AID 602387;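 active = activation of at least 30% at 10 µM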;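 also: DNMT1 catalytic domain with a HinP1I cleavage step and a FAM/dabcyl DNA beacon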
# STEP inh conf: confirmation of human STEP phosphatase inhibitors; shares compounds with STEP block; recombinant STEP, OMFP fluorogenic substrate, fluorescence; inhibition, % at 20 µM; 520 compounds, 32% hits; AID 623866; call rule not given here
# NadD conf: NadD (S. aureus) inhibition, single concentration confirmation; shares compounds with NadD block; purified S. aureus NadD, colorimetric enzyme assay; inhibition, % at 20 µM; 2,000 compounds, 13% hits; AID 624309; in the data active = inhibition mostly above about 42%, no sharp cut-off; inactive = mostly below about 42%
# A number is an active result; i = inactive; nt = no result given. Most compounds without a hit are left out; they make up all but 2.4% or so of the library.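 The calls were made as follows, unless noted: active = inhibition of at least 30% at 20 µM; inactive = the rest.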
SMILES,STEP block,SUMO1-SIM PPI,Scp1 inh,NadD block,LMPTP inh,DNMT1 block,Scp-1 conf,MG interference,Scp-1 Tm shift,DNMT1 confirm,Beacon interf,STEP inh conf,others
CCOC(=O)C1CCN(C(=O)c2ccc(CNS(=O)(=O)c3ccc(C)cc3)cc2)CC1,i,i,i,i,i,i,nt,nt,nt,nt,nt,nt,
O=C(Cn1cnc2c(nnn2-c2ccccc2)c1=O)NCc1ccc(F)cc1,77.4,i,101.0,i,i,i,96.2,i,i,nt,nt,i,
Cc1cc(C)n(CCCNC(=O)C2CC(=O)N(Cc3ccccc3)C2)n1 (stereo unspecified),i,i,i,i,i,i,i,i,nt,nt,nt,nt,
O=c1[nH]c(C2CCN(S(=O)(=O)c3ccc(C(F)(F)F)cc3)CC2)nc2c1nnn2Cc1ccccc1,i,i,i,i,i,i,nt,nt,nt,nt,nt,nt,
CCCc1cc(=O)oc2cc(OCC(=O)Nc3ccc(S(N)(=O)=O)cc3)ccc12,68.8,55.4,99.6,i,83.8,i,85.3,i,i,nt,nt,64.6,
CCCCN(C(=O)CC1CCCC1)c1c(N)n(CC(C)C)c(=O)[nH]c1=O,i,i,i,i,i,i,nt,nt,nt,nt,nt,nt,
Cc1nc2c(c(=O)n1CCC1=CCCCC1)c1nc3ccccc3nc1n2/N=C/c1ccco1,i,i,58.1,49.2,i,76.0,40.6,i,6.1,i,i,nt,NadD conf=i
N#Cc1ccc(-c2c(-c3ccccc3)ncc3cc(F)ccc23)cc1,i,i,i,i,i,i,nt,nt,nt,nt,nt,nt,
CCn1c2ccccc2c2cc(NC(=O)c3ccccc3-c3ccccc3C(=O)O)ccc21,i,i,i,i,i,i,nt,nt,nt,nt,nt,nt,
Cc1ccc(OCC(=O)Nc2nnc(S(=O)(=O)N3CCCCC3)s2)cc1,i,42.9,71.5,49.2,i,88.8,56.9,i,5.7,i,i,nt,NadD conf=i
c1ccc(-c2nn3c(-c4ccco4)nnc3s2)nc1,i,i,i,i,i,i,nt,nt,nt,nt,nt,nt,
CC(C)Oc1cccc(C(=O)Nc2ccc(CN3CCOCC3)cc2)c1,i,i,i,i,i,i,nt,nt,nt,nt,nt,nt,
COc1ccc(-c2csc(NC(=O)CSc3nc(C)nc4sc(C(=O)O)c(C)c34)n2)cc1,i,i,87.0,30.2,i,80.9,63.9,i,10.1,62.4,i,nt,Beacon interf DR=i;NadD conf=i
CC(/C=N/NC(=O)c1ccc(Br)cc1)=C\c1ccccc1,55,i,94,i,55,50,89,i,i,i,i,i,
O=C(Nc1ccc(N2CCOCC2)cc1)c1ccc2nc(-c3ccco3)c(-c3ccco3)nc2c1,i,i,i,i,i,i,nt,nt,nt,nt,nt,nt,
COc1ccc2cc(C(=O)Nc3ccc(F)cc3)sc(=O)c2c1OC,49.3,i,55.5,i,i,i,41.2,i,i,nt,nt,i,
O=c1cc(-c2ccsc2)oc2cc(-c3ccc4c(c3)OCO4)ccc12,46,i,68,i,68,61,53,i,i,i,i,i,
CCNCc1ccccc1OCc1ccccc1,i,i,i,i,i,i,nt,nt,nt,nt,nt,nt,
COc1cccc(N2[C@@H](CC(=O)O)c3ccc(/C=C/C(=O)O)cc3S2(=O)=O)c1,50,i,70,i,i,102,54,i,i,i,i,36,
CCn1c(SCC(=O)Nc2ccc(C)cc2)nnc1-c1ccccn1,i,i,i,i,i,i,nt,nt,nt,nt,nt,nt,
Cc1ccc(C(=O)CC(C(=O)O)n2cccn2)cc1 (stereo unspecified),i,i,i,i,i,i,nt,nt,nt,nt,nt,nt,
O=C(c1ccc([N+](=O)[O-])cc1)c1cc2ccc(O)cc2oc1=O,53,i,72,i,i,i,55,i,5.7,nt,nt,i,
CN(C)c1ccc(C(=O)OCC(=O)Nc2ccc(S(N)(=O)=O)cc2)cc1,40.5,58.1,98.8,i,i,i,75.2,i,10.9,nt,nt,101.2,
Cc1cccc(Nc2nn3c(=O)c4ccccc4nc3s2)c1,96.5,i,106.4,i,i,94.3,68.9,i,i,i,i,29.2,
CCN(CC)C(=O)CSc1ncnc2c(-c3cccs3)nsc12,i,i,75.8,34.4,i,97.0,61.1,i,6.0,i,i,nt,NadD conf=56.2
SMILES,STEP block,SUMO1-SIM PPI,Scp1 inh,NadD block,LMPTP inh,DNMT1 block,Scp-1 conf,MG interference,Scp-1 Tm shift,DNMT1 confirm,Beacon interf,STEP inh conf,others
O=C(N/N=C/c1ccccc1F)c1cc2c(ccc3ccccc32)o1,97,i,103,i,i,82,67,i,i,i,i,i,
Cc1ccc(-c2c(NCCc3ccccc3)c(=O)c2=O)cc1,57.1,i,89.0,i,i,i,59.0,i,i,nt,nt,i,
O=S(=O)(c1cccc(-c2csc(-c3cccnc3)n2)c1)N1CCCCC1,i,i,i,i,i,i,nt,nt,nt,nt,nt,nt,
COc1ccc2cc(C(=O)Nc3ccc(Cl)cc3)sc(=O)c2c1OC,59.3,i,92.1,i,i,57.0,65.1,i,i,i,i,i,
O=C(N/N=C/C=C/c1ccccc1)c1cc2c(ccc3ccccc32)o1,66,i,102,i,63,94,81,i,i,i,i,i,
Cc1ccccc1C(=O)NN1C(=O)CSC1=S,i,i,i,i,i,i,nt,nt,nt,nt,nt,nt,
O=C(Cn1ccc(NC(=O)OCc2ccccc2)nc1=O)NCc1ccc2c(c1)OCO2,i,i,i,i,i,i,i,i,nt,nt,nt,nt,
COc1ccc(/C=C2\SC(=O)N(CCNC(=O)CN3C(=O)NC4(CCCC4)C3=O)C2=O)cc1,i,i,i,i,i,i,nt,nt,nt,nt,nt,nt,
O=C(Nc1ccccc1F)c1oc2ccccc2c1NC(=O)C1CC1,i,i,i,i,i,i,nt,nt,nt,nt,nt,nt,
COc1cc(/C=C(\C#N)C(=O)Nc2cccc(C(=O)O)c2)ccc1OCc1ccc(C)cc1,60.7,i,86.4,i,i,i,72.4,i,i,nt,nt,i,
Cc1ccc(NC(=O)CN2C(=O)S/C(=C\c3ccc(OCC(=O)O)c(Br)c3)C2=O)cc1,71,i,72,i,i,i,58,i,i,nt,nt,61,
Cc1cc2oc(C(=O)Nc3ccc(S(=O)(=O)Nc4nccs4)cc3)cc(=O)c2cc1Cl,i,i,51.7,64.5,i,i,i,i,nt,nt,nt,nt,NadD conf=i

# Screening results (PubChem)
